Data as given in ChEMBL document CHEMBL3621081, “Rational Development of a Potent 15-Lipoxygenase-1 Inhibitor with in Vitro and ex Vivo Anti-inflammatory Properties” (J Med Chem, 2015).
Blank lines part the entries; values can stand above or below the molecule they belong to. Active and inactive are the calls of the source. The rule behind the calls is not given here.

Assays:
[1] = biological target: T1, Polyunsaturated fatty acid lipoxygenase ALOX15 (Homo sapiens) (UniProt P16050); assay: Inhibition of human 15-LOX1 assessed as conversion of linoleic acid to 13(S)-HpODE at 50 uM after 10 mins by UV analysis
T1 sequence (whole entry): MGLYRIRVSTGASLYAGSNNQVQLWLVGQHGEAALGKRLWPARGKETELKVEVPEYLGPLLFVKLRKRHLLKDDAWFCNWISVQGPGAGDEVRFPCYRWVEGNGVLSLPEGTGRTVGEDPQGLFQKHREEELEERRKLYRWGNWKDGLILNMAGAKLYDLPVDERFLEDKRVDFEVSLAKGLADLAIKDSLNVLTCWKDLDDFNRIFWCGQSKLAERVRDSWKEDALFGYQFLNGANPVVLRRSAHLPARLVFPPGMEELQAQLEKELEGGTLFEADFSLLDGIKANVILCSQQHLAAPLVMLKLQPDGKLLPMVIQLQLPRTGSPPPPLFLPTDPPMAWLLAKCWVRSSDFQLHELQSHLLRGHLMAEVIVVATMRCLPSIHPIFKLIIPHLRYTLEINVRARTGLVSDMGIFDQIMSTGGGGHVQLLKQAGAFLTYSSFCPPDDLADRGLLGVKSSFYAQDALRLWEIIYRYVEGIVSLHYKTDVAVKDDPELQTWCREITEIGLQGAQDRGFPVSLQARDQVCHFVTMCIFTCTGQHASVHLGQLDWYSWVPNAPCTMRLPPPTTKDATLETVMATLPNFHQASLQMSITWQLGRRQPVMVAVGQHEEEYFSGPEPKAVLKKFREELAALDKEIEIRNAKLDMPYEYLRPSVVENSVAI
In short: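 Single-concentration screen at 50 μM: h-15-LOX-1 (1:640 final) in 25 mM HEPES pH 7.5 is preincubated with inhibitor for 10 min at rt. 25 µM linoleic acid final is added, and product formation is followed as the linear A234 increase. Activity is normalised to no-inhibitor (100%) and no-enzyme (0%) controls, in triplicate.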

Lung [2] = assay: Antiinflammatory activity in C57BL/6 mouse precision-cut lung slices assessed as reduction of LPS/INFgamma-induced IL-12 gene expression at 1 to 100 nM treated 20 hrs before LPS/INFgamma stimulation measured after 4 hrs by RT-qPCR analysis relative to control; format: functional, tissue-based
In short: (§1)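 Male C57bl/6 mouse lungs are agarose-filled, then cut into 250 μm slices, 3 per well, in supplemented DMEM at 37 °C and 5% CO2. Inhibitor is given at 1-500 nM final with 10 μM linoleic acid for 20 h, and LPS/IFNγ is added for the last 4 h. IL-1β, IL-6, IL-10, IL-12 and GAPDH mRNA are measured by RT-qPCR as fold change versus the LPS/IFNγ/linoleic acid control. Mean ± SEM, 4-6 independent experiments.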

Lung [3] = assay: Antiinflammatory activity in C57BL/6 mouse precision-cut lung slices assessed as reduction of LPS/INFgamma-induced IL-1beta gene expression at 1 to 100 nM treated 20 hrs before LPS/INFgamma stimulation measured after 4 hrs by RT-qPCR analysis relative to control; format: functional, tissue-based; in short: as §1
RAW264.7 [4] = assay: Cytotoxicity against mouse RAW264.7 cells assessed as cell viability at 12.5 uM by MTS assay; format: cell-based; details: raw264.7, 12.5 µM
In short: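 RAW 264.7 macrophages are incubated with inhibitor at 0.05-100 μM, and viability is read by MTS assay. Treated wells are compared statistically with non-treated control cells.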

Lung [5] = assay: Antiinflammatory activity in C57BL/6 mouse precision-cut lung slices assessed as increase of LPS/INFgamma-induced IL-10 gene expression at 1 to 100 nM treated 20 hrs before LPS/INFgamma stimulation measured after 4 hrs by RT-qPCR analysis relative to control; format: functional, tissue-based; in short: as §1
RAW264.7 [6] = assay: Antiinflammatory activity in mouse RAW264.7 cells assessed as effect on LPS/INFgamma-induced IL-1beta gene expression at 1 to 100 nM treated 20 hrs before LPS/INFgamma stimulation measured after 4 hrs by RT-qPCR analysis; format: functional, cell-based
In short: (§2)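 RAW 264.7 cells (passage 7-16, DMEM with 10% FBS) are seeded at 20,000 cells/cm2 the day before. They receive 1-500 nM inhibitor final plus 10 μM linoleic acid for 20 h, with 10 ng/ml LPS and IFNγ for the last 4 h. Cytokine mRNA is measured by RT-qPCR on 10 ng cDNA, PCR in duplicate or triplicate, as fold change versus the LPS/IFNγ/linoleic acid control. Mean ± SEM, 4-6 experiments.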

Lung [7] = assay: Cytotoxicity against C57BL/6 mouse precision-cut lung slices assessed as viability at 500 nM by LDH release assay; format: tissue-based; details: 0.5 µM
In short: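 Mouse lung slices are exposed to 1, 10, 100 or 500 nM inhibitor with 10 μM linoleic acid for 20 h. […] Mean ± SD of 3 independent experiments.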

RAW264.7 [8] = assay: Antiinflammatory activity in mouse RAW264.7 cells assessed as effect on LPS/INFgamma-induced IL-12 gene expression at 1 to 100 nM treated 20 hrs before LPS/INFgamma stimulation measured after 4 hrs by RT-qPCR analysis; format: functional, cell-based; in short: as §2
RAW264.7 [9] = assay: Antiinflammatory activity in mouse RAW264.7 cells assessed as effect on LPS/INFgamma-induced IL-6 gene expression at 1 to 100 nM treated 20 hrs before LPS/INFgamma stimulation measured after 4 hrs by RT-qPCR analysis; format: functional, cell-based; in short: as §2
Lung [10] = assay: Antiinflammatory activity in C57BL/6 mouse precision-cut lung slices assessed as reduction of LPS/INFgamma-induced IL-6 gene expression at 1 to 100 nM treated 20 hrs before LPS/INFgamma stimulation measured after 4 hrs by RT-qPCR analysis relative to control; format: functional, tissue-based; in short: as §1

inhibition [1]: inactive
Compound: CC(C)(C)OC(=O)c1cc2ccc(Cl)cc2[nH]1

inhibition [1]: inactive
Compound: O=Cc1c[nH]c2cc(Cl)ccc12

inhibition [1]: inactive
Compound: O=Cc1c(Cl)[nH]c2cc(Cl)ccc12

inhibition [1]: inactive
Compound: O=Cc1c(C(=O)O)[nH]c2cc(Cl)ccc12

Second part, the molecule before the results:

Compound: CCOC(=O)c1c(C=O)c2ccc(Cl)cc2n1C
inhibition [1]: inactive

Compound: O=Cc1c[nH]c2ccccc12
inhibition [1]: inactive

Compound: CCOC(=O)c1[nH]c2cc(Cl)ccc2c1C(=O)C[C@@H](C)CCCC(C)C
Activity (Lung [2]): inactive | Activity (Lung [3]): Active | Activity (RAW264.7 [4]): Non-toxic | Activity (Lung [5]): Active | Activity (RAW264.7 [6]): inactive | Activity (Lung [7]): Non-toxic | Activity (RAW264.7 [8]): inactive | Activity (RAW264.7 [9]): inactive | Activity (Lung [10]): Active

Compound: CC(C)(C)OC(=O)n1cc(C=O)c2ccccc21
inhibition [1]: inactive
